PostGolgi yeast = growth inhibition of a yeast mutant, post-Golgi transport screen; post-Golgi transport phenotypic cell assay; inhibition, % at 10 µM; actives 0.9% (n = 98,000); AID 739;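 further: yeast cells grown in 1536-well plates; yeast grown about 18 h at 30C before absorbance read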
PLAP activator = activators of human placental alkaline phosphatase; actives 1.2% (n = 96,000); purified PLAP enzyme, luminescent substrate read-out; hits give high values; activation fold at 20 µM; in the data active means activation fold above about 2
E coli WT exp = growth inhibitors of E. coli BW25113 wild type | OD600 absorbance | actives 0.15% (n = 98,000) | AID 710 | growth inhibition, % at 100 µM;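 active means growth inhibition above about 50% at one test dose, limit read from the data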;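 further: growth measured after 20 h incubation at 37 °C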
tolC growth inh = E. coli tolC mutant growth inhibition. actives 2.2% (n = 65,000). growth inhibition, % at 10 µM (by protocol). E. coli BW25113 tolC mutant growth, OD615;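 active means growth inhibition at or above a cutoff equal to the mean over every tested compound plus 3 SD, cut at about 60% in these data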;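 further: growth measured after 20 h incubation at 37 °C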
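Signal: optical density read at 615 nm; Assay system: E. coli ΔtolC::kan strain BW25113; Times: 20 h incubation with compound, 37 °C; Dosing: 10 µM final, single dose.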
PostGolgi ctrl = inhibits growth of the yeast control strain; efflux-deficient yeast background strain, growth absorbance A615, 16 h; actives 5% (n = 98,000); inhibition, % at 10 µM
HePTP inh = inhibitors of human HePTP phosphatase; P35236; recombinant HePTP phosphatase activity, OD absorbance; inhibition, % at 20 µM; actives 0.64% (n = 110,000); in the data active means inhibition above about 50%
Target sequence (P35236 whole entry, looked up): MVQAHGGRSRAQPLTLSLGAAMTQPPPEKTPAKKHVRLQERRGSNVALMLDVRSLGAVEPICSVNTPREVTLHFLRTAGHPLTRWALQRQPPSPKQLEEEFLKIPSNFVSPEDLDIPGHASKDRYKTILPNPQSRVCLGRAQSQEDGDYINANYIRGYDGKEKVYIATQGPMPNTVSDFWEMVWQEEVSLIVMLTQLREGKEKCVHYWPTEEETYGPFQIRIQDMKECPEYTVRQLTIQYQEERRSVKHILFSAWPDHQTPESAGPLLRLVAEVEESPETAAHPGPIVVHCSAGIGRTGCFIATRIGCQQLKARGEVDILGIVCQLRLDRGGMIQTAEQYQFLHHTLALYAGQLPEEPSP
Hits are given with their value; . = inactive; / = no result given. The list is not random: actives were taken first. Their share in the collection is about 5.5%. Unless noted, no stated cut-off is given here; in the data, active means inhibition above about 30%; inactive means the rest.

SMILES	PostGolgi yeast	PLAP activator	E coli WT exp	tolC growth inh	PostGolgi ctrl	HePTP inh
O=C1OC(c2ccc(-c3ccccc3)cc2)c2ccccc21 (stereo unspecified)	/	/	/	/	/	105
CCn1cc(C(=O)O)c(=O)c2cc([N+](=O)[O-])ccc21	/	/	/	/	/	.
COCC(=O)N(Cc1ccccc1)c1ccccn1	.	.	.	.	.	.
CCc1cc(OCCOCCN2CCC(C)CC2)ccc1Cl	/	/	/	/	/	.
NS(=O)(=O)c1ccc(CCNC(=O)c2ccc(S(=O)(=O)N3CCCCC3)cc2)cc1	.	2	.	/	.	/
COc1ccc(N(CC(=O)Nc2ccc(C)c(C)c2)S(=O)(=O)c2ccc(C)cc2)cc1	/	/	/	/	/	.
Cc1nnc(SCC(=O)c2cc(C)n(-c3c(C)n(C)n(-c4ccccc4)c3=O)c2C)s1	.	.	.	.	.	.
CCOC(=O)C1=C(O)/C(=C/c2ccc(O)cc2)SC1=Nc1ccc(Cl)cc1	/	/	/	/	/	.
O=C(Nc1nc(N2C(=O)c3ccccc3C2=O)n(-c2ccccc2)n1)c1ccc(F)cc1	.	2.1	.	/	.	/
O=C1CSC(=S)N1c1ccccc1C(F)(F)F	/	/	/	/	/	.
O=C(Oc1ccc(Cl)c2ccccc12)N1CCCCC1	.	.	.	/	.	/
N#Cc1ccccc1Cn1c(=O)n(C2CCCC2)c(=O)c2ccccc21	.	.	.	/	30	/
O=C(N1CCN(c2c(F)c(F)c(C(F)(F)F)c(F)c2F)CC1)C12CC3CC(CC(C3)C1)C2	/	/	/	/	/	.
Cc1cc(C)nc(SC2=CS(=O)(=O)c3ccccc32)n1	.	.	.	.	.	.
Cc1cc(NC2CCCCC2)nc(-c2ccccc2O)n1	.	.	.	/	.	/
Nc1nc(-c2ccc3c(c2)OCCO3)cs1	.	.	.	.	.	.
O=C(CN1CCN(c2ncc(C(F)(F)F)cc2Cl)CC1)N1CCN(c2ncc(C(F)(F)F)cc2Cl)CC1	.	.	.	/	30	/
COc1ccc(N2C(=O)/C(=C/c3cc([N+](=O)[O-])cc(OC)c3O)SC2=S)cc1	/	/	/	/	/	104
COc1ccc(C2CC(=O)C3=C(C2)NC(C)=C(C(=O)Nc2ccccc2C)C3c2coc3ccc(C)cc3c2=O)cc1OC (stereo unspecified)	98	.	.	/	.	/
Cc1ccc(C(=O)Nc2c(C(=O)Nc3cccnc3)cnn2-c2ccccc2)cc1	/	/	/	/	/	.
S=C(c1ccc(-c2cc(Cl)ccc2Cl)o1)N1CCOCC1	.	.	.	.	.	.
Cc1cc(NNC(=O)c2ccccc2O)c2cccc(C)c2n1	/	/	/	/	/	.
O=C1OC(Oc2ccccc2)(c2ccccc2)c2ccccc21 (stereo unspecified)	.	.	.	/	32	.
COc1ccc(-c2cnc(SCC(=O)Nc3cc(C)on3)n2Cc2ccco2)cc1	.	.	.	80	.	.
CC(Nc1ccc(Br)cn1)c1cc(Cl)ccc1O (stereo unspecified)	.	.	.	100.0	31.1	.
SMILES	PostGolgi yeast	PLAP activator	E coli WT exp	tolC growth inh	PostGolgi ctrl	HePTP inh
Cc1ccc(-c2ccc(C(=O)Nc3ccc([N+](=O)[O-])cc3C)o2)cc1Cl	/	/	/	/	/	.
COc1ccccc1Oc1cc(C#N)c(C#N)cc1-n1nnc2ccccc21	.	.	.	.	30.3	.
COc1ccc(C2=NN(CN3C(=O)C(=O)c4ccccc43)C(c3ccc(C)cc3)C2)cc1 (stereo unspecified)	.	.	.	/	.	/
O=c1[nH]c(=S)[nH]c(O)c1C=Nc1ccccc1-c1ccccc1	/	/	/	/	/	.
Cc1c(-c2ccc(Cl)cc2Cl)nc2ccccc2c1C(=O)NCc1ccc2c(c1)OCO2	/	/	/	/	/	103
Fc1ccc(/C=C2\CCCC3=C2Nc2ncnn2C3c2ccc(F)cc2)cc1 (stereo unspecified)	.	.	.	/	80.9	/
CCc1ccc2oc(-c3cccc(NC(=O)c4cccnc4)c3)nc2c1	.	.	.	.	74	.
Cc1ccc(/C=C/C(O)=C2/C(=O)N(C)C3(C)CC2c2ccccc2O3)cc1 (stereo unspecified)	.	.	.	/	44.4	/
Cc1ccc(C)n1-c1ccc(CC(=O)O)cc1	/	/	/	/	/	102.2
CCOC(=O)c1c(NC(C)=O)sc2c1CCC/C2=N/OC(=O)c1ccccc1	/	/	/	/	/	.
CCc1c(C#N)c(SCc2c(C)noc2C)nc2c1C(=O)CC(C)(C)C2	/	/	/	63	/	.
Cc1ccc(/C=N/Nc2ncc(Cl)cc2Cl)s1	.	2.8	.	/	.	/
Cc1ccc(-n2c(C)cc(C(=O)CSc3nnnn3C)c2C)cc1	.	.	.	.	.	.
O=c1c2ccccc2c(/C=N/c2ncn[nH]2)c(O)n1Cc1ccccc1	.	.	.	.	30	.
CCOC(=O)c1cnn(-c2ccc(Cl)cc2)c1C1CCN(C(=O)OC(C)(C)C)CC1	.	2.3	.	/	.	/
CC(=O)Nc1nnc(SCC(=O)NC(C)(C)C)s1	.	.	.	.	32	.
CCn1cc(C(=O)NCc2cccc(F)c2)c(=O)c2cc(F)c(N3CCN(C(=O)c4ccco4)CC3)cc21	.	.	91	/	.	/
CC(C)(Oc1ccc(Cl)cc1)C(=O)NCc1ccncc1	.	.	.	.	.	.
O=C(O)c1cccc(NCCC(=O)c2ccccc2)c1	/	/	/	/	/	.
CC1=NN(c2cccc(C(=O)O)c2)C(=O)/C1=C\c1ccc(-c2ccc(C)cc2[N+](=O)[O-])o1	/	/	/	/	/	.
CC(C)CCn1c(Sc2nc3ccccc3s2)nc2c1c(=O)[nH]c(=O)n2C	.	.	.	.	33.2	.
COc1ccc(C(O)(C(=O)NNc2ccc(C)cc2)c2cccs2)cc1 (stereo unspecified)	.	.	.	/	.	/
Cc1noc(C)c1CSc1nc2sc3c(c2c(=O)n1C)CCCC3	.	.	.	/	40	/
Cc1cc(C)nc(Nc2n[nH]c(-c3ccc(N)cc3)n2)n1	.	2.4	.	/	.	/
CCn1cc(C(=O)NCC2CCCO2)c(=O)c2cc(F)c(N3CCN(C)CC3)cc21 (stereo unspecified)	.	.	.	.	.	.
SMILES	PostGolgi yeast	PLAP activator	E coli WT exp	tolC growth inh	PostGolgi ctrl	HePTP inh
COc1ccc2nc(NC(=O)CSc3nc(C)cc(=O)[nH]3)sc2c1	.	.	.	/	.	/
Cc1ccc(-n2nc3cc(C)c(NC(=O)Cc4ccccc4)cc3n2)cc1	/	/	/	/	/	63.4
C=CCn1c(=O)c(C(=O)NCCNCC)c(O)c2ccccc21	.	.	.	.	.	.
Cc1cccc(C(=O)CC(=O)c2cc(Cl)ccc2O)c1	50	.	.	/	64	/
C=CCN(C(=O)CCC(=O)O)C1CC(=O)N(c2ccc(OC)cc2)C1=O (stereo unspecified)	.	.	.	.	.	.
CN1/C(=C\C(=O)COC(=O)C2COc3ccccc3O2)C(C)(C)c2ccccc21 (stereo unspecified)	.	.	.	.	.	.
CN1CC(c2ccccc2Cl)C2(COc3ccccc3C2=O)C12C(=O)Nc1ccccc12 (stereo unspecified)	.	.	.	/	46	/
O=C(Nc1cccc(Br)c1)c1cc2ccccc2o1	.	.	.	100.0	.	.
COc1cccc(CN2C(=O)C3(C(C#N)=C(N)OC4=C3C(=O)CCC4)c3ccccc32)c1 (stereo unspecified)	34.5	.	.	.	.	.
O=C1OC(c2ccc(O)cc2)(c2ccc(O)cc2)c2ccccc21	/	/	/	71.9	/	.

Assay outcomes: PubChem, several laboratories
